Results from ChEMBL document CHEMBL1155468, “Syntheses and evaluation of anticonvulsant profile and teratogenicity of novel amide derivatives of branched aliphatic carboxylic acids with 4-aminobenzensulfonamide” (J Med Chem, 2010).
Activity calls are given as the source filed them. The calls are words filed in the database; no cut-off is given here.

How the values were obtained:
Rattus norvegicus [1] = assay: Anticonvulsant activity in Sprague-Dawley rat assessed as inhibition of maximal electroshock-induced seizures at 30 mg/kg, po after 15 mins
Mus musculus [2] = assay: Anticonvulsant activity in CF1 albino mouse assessed as inhibition of subcutaneous pentylenetetrazole-induced seizures at 300 mg/kg, ip after 0.5 hrs; assay type: functional, organism-based; set-up: dose 300 mg/kg
How it was run: (§1)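 Adult male CF no. 1 albino mice (18-25 g) dosed ip with compound suspended in 0.5% methylcellulose (0.01 mL/g). Convulsant: pentylenetetrazol dissolved in 0.9% saline as a 0.85% solution for mice, given subcutaneously.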

Mus musculus [3] = assay: Neurotoxicity in CF1 albino mouse assessed as motor impairment at 30 mg/kg, ip after 0.5 hrs; assay type: toxicity, organism-based; set-up: dose 30 mg/kg, route intraperitoneal; details: in vivo
Rattus norvegicus [4] = assay: Anticonvulsant activity in Sprague-Dawley rat assessed as inhibition of maximal electroshock-induced seizures at 30 mg/kg, po after 30 mins
Rattus norvegicus [5] = assay: Neurotoxicity in Sprague-Dawley rat assessed as motor impairment at 30 mg/kg, po after 0.25 to 4 hrs; details: in vivo
Mus musculus [6] = assay: Anticonvulsant activity in CF1 albino mouse assessed as inhibition of subcutaneous pentylenetetrazole-induced seizures at 100 mg/kg, ip after 0.5 hrs; assay type: functional, organism-based; set-up: dose 100 mg/kg
How it was run: as §1

Mus musculus [7] = assay: Neurotoxicity in CF1 albino mouse assessed as motor impairment at 300 mg/kg, ip after 4 hrs; assay type: toxicity, organism-based; set-up: dose 300 mg/kg, route intraperitoneal; details: in vivo
Mus musculus [8] = assay: Teratogenic effect in SWV mouse assessed as live fetuses at 325 mg/kg, ip administered on morning of day 8 of gestation; assay type: toxicity, organism-based; set-up: dose 325 mg/kg, route intraperitoneal; details: in vivo
Mus musculus [9] = assay: Neurotoxicity in CF1 albino mouse assessed as motor impairment at 300 mg/kg, ip after 0.5 hrs; assay type: toxicity, organism-based; set-up: dose 300 mg/kg, route intraperitoneal; details: in vivo
Rattus norvegicus [10] = species on record: Rattus norvegicus; assay: Protective index, ratio of TD50 for rat to ED50 for maximal electroshock-induced rat seizure model
Mus musculus [11] = assay: Teratogenic effect in SWV mouse assessed as fetuses with neural tube deffects at 325 mg/kg, ip administered on morning of day 8 of gestation; assay type: toxicity, organism-based; set-up: dose 325 mg/kg, route intraperitoneal; details: in vivo
Mus musculus [12] = assay: Neurotoxicity in CF1 albino mouse assessed as motor impairment at 30 mg/kg, ip after 4 hrs; assay type: toxicity, organism-based; set-up: dose 30 mg/kg, route intraperitoneal; details: in vivo
Mus musculus [13] = assay: Anticonvulsant activity in CF1 albino mouse assessed as inhibition of subcutaneous pentylenetetrazole-induced seizures at 30 mg/kg, ip after 4 hrs; assay type: functional, organism-based; set-up: dose 30 mg/kg
How it was run: as §1

Mus musculus [14] = assay: Anticonvulsant activity in CF1 albino mouse assessed as inhibition of subcutaneous pentylenetetrazole-induced seizures at 100 mg/kg, ip after 4 hrs; assay type: functional, organism-based; set-up: dose 100 mg/kg
How it was run: as §1

Mus musculus [15] = assay: Teratogenic effect in SWV mouse assessed as live fetuses at 164 mg/kg, ip administered on morning of day 8 of gestation; assay type: toxicity, organism-based; set-up: dose 164 mg/kg, route intraperitoneal; details: in vivo
Rattus norvegicus [16] = assay: Anticonvulsant activity in Sprague-Dawley rat assessed as inhibition of maximal electroshock-induced seizures at 30 mg/kg, po after 1 hr
Mus musculus [17] = assay: Teratogenic effect in SWV mouse assessed as resorptions at 164 mg/kg, ip administered on morning of day 8 of gestation; assay type: toxicity, organism-based; set-up: dose 164 mg/kg, route intraperitoneal; details: in vivo
Mus musculus [18] = assay: Anticonvulsant activity in CF1 albino mouse assessed as inhibition of maximal electroshock-induced seizures at 30 mg/kg, ip after 0.5 hrs; assay type: functional, organism-based; set-up: dose 30 mg/kg
How it was run: (§2)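 Test compounds suspended in 0.5% methylcellulose and given ip to adult male CF no. 1 albino mice (18-25 g) at 0.01 mL/g body weight before maximal electroshock challenge.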

Mus musculus [19] = assay: Anticonvulsant activity in CF1 albino mouse assessed as inhibition of maximal electroshock-induced seizures at 300 mg/kg, ip after 0.5 hrs; assay type: functional, organism-based; set-up: dose 300 mg/kg
How it was run: as §2

Mus musculus [20] = assay: Anticonvulsant activity in CF1 albino mouse assessed as inhibition of subcutaneous pentylenetetrazole-induced seizures at 30 mg/kg, ip after 0.5 hrs; assay type: functional, organism-based; set-up: dose 30 mg/kg
How it was run: as §1

Mus musculus [21] = assay: Teratogenic effect in SWV mouse assessed as resorptions at 325 mg/kg, ip administered on morning of day 8 of gestation; assay type: toxicity, organism-based; set-up: dose 325 mg/kg, route intraperitoneal; details: in vivo
Mus musculus [22] = assay: Anticonvulsant activity in CF1 albino mouse assessed as inhibition of subcutaneous pentylenetetrazole-induced seizures at 300 mg/kg, ip after 4 hrs; assay type: functional, organism-based; set-up: dose 300 mg/kg
How it was run: as §1

Rattus norvegicus [23] = assay: Anticonvulsant activity in po dosed rat assessed as inhibition of maximal electroshock-induced seizures
Mus musculus [24] = assay: Anticonvulsant activity in CF1 albino mouse assessed as inhibition of maximal electroshock-induced seizures at 30 mg/kg, ip after 4 hrs; assay type: functional, organism-based; set-up: dose 30 mg/kg
How it was run: as §2

Mus musculus [25] = assay: Anticonvulsant activity in CF1 albino mouse assessed as inhibition of maximal electroshock-induced seizures at 300 mg/kg, ip after 4 hrs; assay type: functional, organism-based; set-up: dose 300 mg/kg
How it was run: as §2

Mus musculus [26] = assay: Anticonvulsant activity in CF1 albino mouse assessed as inhibition of maximal electroshock-induced seizures at 100 mg/kg, ip after 0.5 hrs; assay type: functional, organism-based; set-up: dose 100 mg/kg
How it was run: as §2

Mus musculus [27] = assay: Neurotoxicity in CF1 albino mouse assessed as motor impairment at 100 mg/kg, ip after 4 hrs; assay type: toxicity, organism-based; set-up: dose 100 mg/kg, route intraperitoneal; details: in vivo
Mus musculus [28] = assay: Neurotoxicity in CF1 albino mouse assessed as motor impairment at 100 mg/kg, ip after 0.5 hrs; assay type: toxicity, organism-based; set-up: dose 100 mg/kg, route intraperitoneal; details: in vivo
Mus musculus [29] = assay: Teratogenic effect in SWV mouse assessed as fetuses with neural tube deffects at 294 mg/kg, ip administered on morning of day 8 of gestation; assay type: toxicity, organism-based; set-up: dose 294 mg/kg, route intraperitoneal; details: in vivo
How it was run: (§3)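 Two-month-old nulligravid SWV females were mated overnight and checked for vaginal plugs the next morning; gestation onset was set at 10 p.m. the previous night. On gestation day 8.5, each dam received a single ip injection (0.55-2.7 mmol/kg range) or vehicle (25% aqueous Cremophor EL) at 10 μL/g body weight. Litters were scored for implants, resorptions, live and dead fetuses, and fetuses with neural tube defects.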

Mus musculus [30] = assay: Teratogenic effect in SWV mouse assessed as fetuses with neural tube deffects at 486 mg/kg, ip administered on morning of day 8 of gestation; assay type: toxicity, organism-based; set-up: dose 486 mg/kg, route intraperitoneal; details: in vivo
How it was run: as §3

Mus musculus [31] = assay: Teratogenic effect in SWV mouse assessed as resorptions at 729 mg/kg, ip administered on morning of day 8 of gestation; assay type: toxicity, organism-based; set-up: dose 729 mg/kg, route intraperitoneal; details: in vivo
How it was run: (§4)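 SWV inbred mice: two-month-old nulligravid females mated overnight with males and checked for vaginal plugs next morning; gestation onset taken as 10 p.m. the previous night. On gestation day 8.5 each dam got one ip injection, 0.55–2.7 mmol/kg, in 25% aqueous Cremophor EL (vehicle controls dosed alike), 10 μL/g body weight. Litters and implants tallied; resorptions and live fetuses reported as counts with percentages.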

Mus musculus [32] = assay: Teratogenic effect in SWV mouse assessed as resorptions at 148 mg/kg, ip administered on morning of day 8 of gestation; assay type: toxicity, organism-based; set-up: dose 148 mg/kg, route intraperitoneal; details: in vivo
How it was run: as §4

Mus musculus [33] = assay: Teratogenic effect in SWV mouse assessed as live fetuses at 486 mg/kg, ip administered on morning of day 8 of gestation; assay type: toxicity, organism-based; set-up: dose 486 mg/kg, route intraperitoneal; details: in vivo
How it was run: as §4

Mus musculus [34] = assay: Teratogenic effect in SWV mouse assessed as resorptions at 486 mg/kg, ip administered on morning of day 8 of gestation; assay type: toxicity, organism-based; set-up: dose 486 mg/kg, route intraperitoneal; details: in vivo
How it was run: as §4

Mus musculus [35] = assay: Teratogenic effect in SWV mouse assessed as live fetuses at 729 mg/kg, ip administered on morning of day 8 of gestation; assay type: toxicity, organism-based; set-up: dose 729 mg/kg, route intraperitoneal; details: in vivo
How it was run: as §4

Rattus norvegicus [36] = assay: Anticonvulsant activity in Sprague-Dawley rat assessed as inhibition of maximal electroshock-induced seizures at 30 mg/kg, po after 2 hrs
Mus musculus [37] = assay: Teratogenic effect in SWV mouse assessed as live fetuses at 148 mg/kg, ip administered on morning of day 8 of gestation; assay type: toxicity, organism-based; set-up: dose 148 mg/kg, route intraperitoneal; details: in vivo
How it was run: as §3

Mus musculus [38] = assay: Teratogenic effect in SWV mouse assessed as fetuses with neural tube deffects at 148 mg/kg, ip administered on morning of day 8 of gestation; assay type: toxicity, organism-based; set-up: dose 148 mg/kg, route intraperitoneal; details: in vivo
How it was run: as §3

Rattus norvegicus [39] = assay: Anticonvulsant activity in Sprague-Dawley rat assessed as inhibition of maximal electroshock-induced seizures at 30 mg/kg, po after 4 hrs
Mus musculus [40] = assay: Teratogenic effect in SWV mouse assessed as live fetuses at 294 mg/kg, ip administered on morning of day 8 of gestation; assay type: toxicity, organism-based; set-up: dose 294 mg/kg, route intraperitoneal; details: in vivo
How it was run: as §3

Mus musculus [41] = assay: Teratogenic effect in SWV mouse assessed as resorptions at 294 mg/kg, ip administered on morning of day 8 of gestation; assay type: toxicity, organism-based; set-up: dose 294 mg/kg, route intraperitoneal; details: in vivo
How it was run: as §4

Mus musculus [42] = assay: Teratogenic effect in SWV mouse assessed as fetuses with neural tube deffects at 164 mg/kg, ip administered on morning of day 8 of gestation; assay type: toxicity, organism-based; set-up: dose 164 mg/kg, route intraperitoneal; details: in vivo
Mus musculus [43] = assay: Anticonvulsant activity in CF1 albino mouse assessed as inhibition of maximal electroshock-induced seizures at 100 mg/kg, ip after 4 hrs; assay type: functional, organism-based; set-up: dose 100 mg/kg
How it was run: as §2

Compound	Activity (Rattus norvegicus [1])	Activity (Mus musculus [2])	Activity (Mus musculus [3])	Activity (Rattus norvegicus [4])	Activity (Rattus norvegicus [5])	Activity (Mus musculus [6])	Activity (Mus musculus [12])	Activity (Mus musculus [13])	Activity (Mus musculus [14])	Activity (Rattus norvegicus [16])	Activity (Mus musculus [18])	Activity (Mus musculus [19])	Activity (Mus musculus [20])	Activity (Mus musculus [22])	ED50 (Rattus norvegicus [23]) [mg/kg]	Activity (Mus musculus [24])	Activity (Mus musculus [25])	Activity (Mus musculus [26])	Activity (Mus musculus [27])	Activity (Mus musculus [28])	other results
CCCC(C(=O)Nc1ccc(S(N)(=O)=O)cc1)C(C)C (configuration not stated)	inactive	inactive	Non-toxic	inactive	Non-toxic	inactive	Non-toxic	inactive	inactive	Active	inactive	Active	inactive	inactive	41.5	inactive	Active	inactive	Non-toxic	Non-toxic	Activity (Mus musculus [7]): Non-toxic; Activity (Mus musculus [8]): 64.6%; Activity (Mus musculus [9]): Non-toxic; Ratio TD50/ED50 (Rattus norvegicus [10]): >12; Activity (Mus musculus [11]): 2%; Activity (Mus musculus [15]): 100%; Activity (Mus musculus [17]): 10.3%; Activity (Mus musculus [21]): 35.4%
CCCC(C)C(=O)Nc1ccc(S(N)(=O)=O)cc1 (configuration not stated)	–	inactive	Non-toxic	–	–	inactive	Non-toxic	inactive	inactive	Active	inactive	Active	inactive	inactive	10.8	inactive	Active	inactive	Non-toxic	Non-toxic	Activity (Mus musculus [29]): 5.6%; Activity (Mus musculus [30]): 17%; Activity (Mus musculus [7]): Non-toxic; Activity (Mus musculus [9]): Non-toxic; Activity (Mus musculus [31]): 92.5%; Activity (Mus musculus [32]): 10%; Activity (Mus musculus [33]): 41.7%; Activity (Mus musculus [34]): 58.3%; Activity (Mus musculus [35]): 7.5%; Activity (Rattus norvegicus [36]): Active; Activity (Mus musculus [37]): 90%; Activity (Mus musculus [38]): 3.2%; Activity (Rattus norvegicus [39]): Active; Activity (Mus musculus [40]): 65.2%; Activity (Mus musculus [41]): 34.8%
CCCCC(CC)C(=O)Nc1ccc(S(N)(=O)=O)cc1 (configuration not stated)	inactive	–	Non-toxic	inactive	Non-toxic	–	Non-toxic	inactive	inactive	Active	inactive	Active	inactive	inactive	23.9	inactive	Active	Active	Non-toxic	Non-toxic	Activity (Mus musculus [42]): 5.2%; Activity (Mus musculus [43]): Active; Activity (Mus musculus [8]): 25.8%; Ratio TD50/ED50 (Rattus norvegicus [10]): >21; Activity (Mus musculus [11]): 14.7%; Activity (Mus musculus [15]): 80.8%; Activity (Mus musculus [17]): 19.2%; Activity (Mus musculus [21]): 74.2%; Activity (Rattus norvegicus [39]): Active
